Experimental data collected from several papers.
Protocols differ between the studies behind these lines.
Observed: cell growth or viability

Compound | cell line | technique | tested at | time | measurement | result
N#Cc1ccc(-c2cc(COc3cc(=O)oc4ccccc34)on2)cc1 | Z-138 | MTS | – | 72 h | IC50 | > 100 µM
CN(C)CCNC(=O)c1ccc(-c2nc3ccc4[nH]ncc4c3c3c2CCCC3)cc1 | G-361 | – | – | 72 h | GI50 | 3.5 µM
Cc1nc(Nc2ncc(C(=O)Nc3c(C)cccc3Cl)s2)cc(N2CC[C@H](O)C2)n1 | Z-138 | ATP luminescence | 10 µM | 72 h | inhibition | 56%
Cc1nc(NC(=O)N2CCC[C@H]2C(N)=O)sc1-c1ccnc(C(C)(C)C(F)(F)F)c1 | BT-20 | ATP luminescence | – | 5 days | EC50 | 2480 nM
FC(F)(F)c1cc(OCc2cc(-c3ccccc3)no2)c2ccccc2n1 | Z-138 | MTS | – | 72 h | IC50 | 68.2 µM
CN(C)CCNC(=O)c1ccc(-c2nc3ccc4[nH]ncc4c3c3c2CCCCC3)cc1 | G-361 | – | – | 72 h | GI50 | > 10 µM
O=c1cc(OCc2cc(-c3ccccn3)no2)c2ccccc2o1 | Z-138 | MTS | – | 72 h | IC50 | > 100 µM
O=C(CCc1ccc(Cl)cc1)N1C(=O)C(=Nc2ccc(Cl)cc2Br)c2ccccc21 | B16 | MTT | – | 48 h | IC50 | 23.6 µM
CN(C)CCNC(=O)c1ccc(-c2nc3ccc4[nH]ncc4c3c3c2CCCCC3)c(F)c1 | G-361 | – | – | 72 h | GI50 | 3.55 µM
O=C1C(=Nc2ccccc2Br)c2ccccc2N1Cc1ccccc1 | B16 | MTT | – | 48 h | IC50 | 0.5 µM
COc1cc([C@@H]2c3cc4c(cc3[C@@H](O[C@@H]3O[C@@H]5CO[C@@H](C)O[C@H]5[C@H](O)[C@H]3O)[C@H]3COC(=O)[C@H]23)OCO4)cc(OC)c1O | Z-138 | MTS | – | 72 h | IC50 | 0.08 µM
Cc1ccc(CN2C(=O)C(=Nc3c(C(C)C)cccc3C(C)C)c3ccccc32)cc1 | B16 | MTT | – | 48 h | IC50 | 57.2 µM
CCc1nc(C(N)=O)c(Nc2ccc(N3CCC(N4CCN(C)CC4)CC3)c(OC)c2)nc1NC1CCOCC1 | G-361 | – | – | 72 h | GI50 | 1.17 µM
C=CCN1C(=O)C(=Nc2cccc(C)c2)c2ccccc21 | B16 | MTT | – | 48 h | IC50 | 28.6 µM
Cc1n[nH]c2ccc3nc(-c4ccc(C(=O)NCCN(C)C)cc4F)c4c(c3c12)CCCCC4 | G-361 | – | – | 72 h | GI50 | > 10 µM
C[C@H](Nc1ccc2c(c1)OCCn1cc(N3C(=O)OC[C@H]3C(F)F)nc1-2)C(N)=O | BT-20 | ATP luminescence | – | 5 days | EC50 | 449 nM
O=C1C(=Nc2ccc(Cl)cc2Br)c2ccccc2N1Cc1ccc(Br)cc1 | B16 | MTT | – | 48 h | IC50 | 1.65 µM
